# Results from different studies.
# Each line is one published result; the experiments were not run side by side.
# Target: MAP kinase-interacting serine/threonine-protein kinase 1 (MKNK1, Homo sapiens, UniProt Q9BUB5)
SMILES,test,setting,quantity,result
O=C(Nc1cnn(-c2csc(C(=O)NC3COC3)c2)c1)Nc1c(F)cccc1Cl,"enzyme activity, inhibitor",5 µM,remaining activity,103%
O=C(CSc1nc2nccnc2c(=O)n1CCc1ccccc1)Nc1nccs1,"enzyme activity, inhibitor",10 µM,inhibition,1%
Cc1nccc(COC(=O)N2C[C@@H]3[C@@H](CNC(=O)c4ccc5[nH]nnc5c4)[C@@H]3C2)n1,"cell-free assay, competition with immobilised ligand",1 µM,remaining binding,91%
O=C1Nc2ccc(Cl)cc2C1=Cc1cc(Cl)c(O)c(Cl)c1,cell-free assay,0.5 µM,remaining signal,103%
CC/C(=N\NC(=O)NCc1cccc(O)c1)c1ccc(O)c(C)c1O,"enzyme activity, inhibitor",0.1 µM,inhibition,0.4%
Cc1nc(C2CCN(C(=O)c3ccc(OC(F)(F)F)cc3N)CC2)c2ncc(N3CCN(C)CC3)cc2n1,"cell-free assay, competition with immobilised ligand",1 µM,remaining binding,100%
COc1cc(Nc2cnc(C#N)c(O[C@H](C)CN(C)C)n2)ncc1-c1cnn(C)c1,"enzyme activity, inhibitor, radiometric",10 µM,remaining activity,90%
Nc1ncnc2n[nH]c(Nc3ccc(F)cc3)c12,cell-free assay,0.5 µM,remaining signal,75.2%
CC(C)(O)[C@H]1CC[C@H](Nc2ccc3ncc(-c4cccc(C(F)(F)F)c4)n3n2)CC1,"enzyme activity, inhibitor",1 µM,remaining activity,73.7%
CN(c1ncccc1CNc1nc(Nc2ccc3c(c2)CC(=O)N3)ncc1C(F)(F)F)S(C)(=O)=O,"enzyme activity, inhibitor",1 µM,inhibition,3.8%
COc1ccc2c(c1)O[C@H](c1ccc(OC)c(OC)c1)C[C@@H]2NC(=O)C1(c2ccc3c(c2)OC(F)(F)O3)CC1,"cell-free assay, competition with immobilised ligand",1 µM,remaining binding,81%
FC(F)(F)Oc1cccc(-c2cnc3ccc(-c4ccncc4)nn23)c1,"enzyme activity, inhibitor, radiometric",1 µM,activity vs control,75%
CC[C@H](CO)Nc1nc(NCc2ccccc2)c2ncn(C(C)C)c2n1,cell-free assay,0.5 µM,remaining signal,96.4%
O=C(Nc1ccc(Oc2ccc(F)cc2)cc1)N1CCc2ncccc2[C@H]1c1ccc(F)cc1,"cell-free assay, competition with immobilised ligand",1 µM,remaining binding,95%
Nc1nc(NC2CCCCC2)sc1C(=O)c1ccccc1,"enzyme activity, inhibitor",10 µM,remaining activity,105%
CNC(=O)c1ccc(Nc2ncc(C(F)(F)F)c(NCc3nccnc3N(C)S(C)(=O)=O)n2)cc1,"cell-free assay, competition with immobilised ligand",0.1 µM,remaining binding,83%
O=C1NC(=O)c2cc(Nc3ccc(F)cc3)c(Nc3ccc(F)cc3)cc21,cell-free assay,0.5 µM,remaining signal,103%
Cc1ccc(C(=O)Nc2ccc(CN3CCN(C)CC3)c(C(F)(F)F)c2)cc1C#Cc1cnc2cccnn12,"enzyme activity, inhibitor",23.5 nM,remaining activity,98%
CC(C)(C)c1nc(-c2cccc(NS(=O)(=O)c3c(F)cccc3F)c2F)c(-c2ccnc(N)n2)s1,"enzyme activity, inhibitor, radiometric",1 µM,remaining activity,128%
CCCCN(CCCC)C(=O)CN1C[C@H](c2cc(OC)c3c(c2)OCO3)[C@@H](C(=O)O)[C@@H]1CC(C)(C)CCC,"cell-free assay, competition with immobilised ligand",1 µM,remaining binding,93.3%
Cn1c(=O)n(-c2ccc(C(C)(C)C#N)cc2)c2c3cc(-c4cnc5ccccc5c4)ccc3ncc21,"enzyme activity, inhibitor",10 µM,remaining activity,101%
COc1cc2ncnc(Nc3ccc(Oc4ccccc4)cc3C)c2cc1OC,"enzyme activity, inhibitor",1 µM,inhibition,2%
